From ChEMBL document CHEMBL1150418, “Discovery of potent furan piperazine sodium channel blockers for treatment of neuropathic pain” (Bioorg Med Chem, 2008)

Key:
[1] = biological target: T1, Sodium channel protein type 10 subunit alpha (Homo sapiens, UniProt Q9Y5Y9); assay: Inhibition of human recombinant Nav1.8 channel expressed in HEK293 cells at 0.3 uM by whole cell voltage clamp technique; type: cell-based
Method in brief: (§1)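 HEK293 cells stably expressing recombinant human sodium channels, grown in high-glucose DMEM, 10% FBS, 2 mM sodium pyruvate, G418. Whole-cell voltage clamp; pipettes 0.8–2.5 MΩ; internal (mM) 135 CsF, 10 CsCl, 5 EGTA, 5 NaCl, 10 HEPES, pH 7.3 with CsOH. Holding pre-pulse set at midpoint of steady-state inactivation for each subtype.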

[2] = biological target: T1, Sodium channel protein type 10 subunit alpha; assay: Inhibition of human recombinant Nav1.8 channel expressed in HEK293 cells at 0.1 uM by whole cell voltage clamp technique; type: cell-based; method in brief: as §1
[3] = biological target: T1, Sodium channel protein type 10 subunit alpha; assay: Inhibition of human recombinant Nav1.8 channel expressed in HEK293 cells at 1 uM by whole cell voltage clamp technique; type: cell-based; method in brief: as §1
[4] = biological target: Sodium channel protein type 10 subunit alpha (Rattus norvegicus) (UniProt Q62968); assay: Blockade of Nav1.8 channel in rat dorsal root ganglion neurons assessed as inhibition of TTX-R current at 1 uM by whole cell patch clamp technique; type: tissue-based
Sodium channel protein type 10 subunit alpha (Rattus norvegicus), sequence (Q62968 whole entry, looked up): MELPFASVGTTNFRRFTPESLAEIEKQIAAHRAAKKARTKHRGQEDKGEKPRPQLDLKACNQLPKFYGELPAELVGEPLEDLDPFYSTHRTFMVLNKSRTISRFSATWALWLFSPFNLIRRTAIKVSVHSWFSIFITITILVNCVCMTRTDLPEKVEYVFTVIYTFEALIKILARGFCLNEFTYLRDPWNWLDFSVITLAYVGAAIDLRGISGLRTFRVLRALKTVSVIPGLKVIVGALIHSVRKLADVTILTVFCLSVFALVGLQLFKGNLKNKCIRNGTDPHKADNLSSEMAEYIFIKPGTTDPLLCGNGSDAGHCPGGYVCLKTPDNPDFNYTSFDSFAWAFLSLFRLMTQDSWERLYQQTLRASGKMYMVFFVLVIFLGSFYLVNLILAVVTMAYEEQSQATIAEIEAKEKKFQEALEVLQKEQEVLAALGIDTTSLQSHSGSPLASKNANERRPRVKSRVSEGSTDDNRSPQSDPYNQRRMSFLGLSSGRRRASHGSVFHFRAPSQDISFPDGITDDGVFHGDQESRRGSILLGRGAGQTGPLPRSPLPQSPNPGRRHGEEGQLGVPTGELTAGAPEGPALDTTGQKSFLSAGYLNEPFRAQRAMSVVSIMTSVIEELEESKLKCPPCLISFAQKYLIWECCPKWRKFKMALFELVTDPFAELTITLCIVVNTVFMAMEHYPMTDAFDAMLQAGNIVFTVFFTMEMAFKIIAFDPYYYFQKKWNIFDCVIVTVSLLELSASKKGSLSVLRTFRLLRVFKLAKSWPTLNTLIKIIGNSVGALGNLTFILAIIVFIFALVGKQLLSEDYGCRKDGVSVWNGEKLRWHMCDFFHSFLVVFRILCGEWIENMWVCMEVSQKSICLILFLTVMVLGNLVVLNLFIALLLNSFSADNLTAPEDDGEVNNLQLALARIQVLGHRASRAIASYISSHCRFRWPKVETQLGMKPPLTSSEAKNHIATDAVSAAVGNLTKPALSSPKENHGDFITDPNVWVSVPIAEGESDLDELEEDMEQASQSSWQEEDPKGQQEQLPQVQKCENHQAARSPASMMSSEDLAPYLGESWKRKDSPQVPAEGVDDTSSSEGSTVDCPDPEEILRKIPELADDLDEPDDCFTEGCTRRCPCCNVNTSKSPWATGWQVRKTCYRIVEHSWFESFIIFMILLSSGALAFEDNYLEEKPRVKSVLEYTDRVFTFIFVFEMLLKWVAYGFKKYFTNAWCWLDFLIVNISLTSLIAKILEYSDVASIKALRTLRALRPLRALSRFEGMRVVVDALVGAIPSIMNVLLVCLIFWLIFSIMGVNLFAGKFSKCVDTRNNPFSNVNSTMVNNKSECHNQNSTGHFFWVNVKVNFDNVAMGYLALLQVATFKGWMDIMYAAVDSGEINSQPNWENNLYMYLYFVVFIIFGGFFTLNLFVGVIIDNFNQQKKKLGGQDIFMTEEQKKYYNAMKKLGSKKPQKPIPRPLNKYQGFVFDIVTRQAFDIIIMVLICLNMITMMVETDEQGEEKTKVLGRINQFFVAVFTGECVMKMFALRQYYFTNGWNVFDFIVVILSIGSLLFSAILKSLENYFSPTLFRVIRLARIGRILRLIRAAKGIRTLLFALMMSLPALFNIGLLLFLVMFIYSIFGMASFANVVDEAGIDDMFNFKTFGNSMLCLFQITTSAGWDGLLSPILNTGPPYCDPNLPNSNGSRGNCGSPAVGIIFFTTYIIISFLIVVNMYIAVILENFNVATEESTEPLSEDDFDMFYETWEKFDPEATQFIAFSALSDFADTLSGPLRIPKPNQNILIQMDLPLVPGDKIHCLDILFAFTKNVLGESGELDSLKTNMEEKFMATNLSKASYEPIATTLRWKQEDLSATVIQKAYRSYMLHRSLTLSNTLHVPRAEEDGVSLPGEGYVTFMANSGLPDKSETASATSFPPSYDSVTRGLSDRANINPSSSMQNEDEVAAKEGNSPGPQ
Method in brief: (§2)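 Whole-cell voltage clamp of TTX-resistant currents in dissociated rat DRG neurons. Pipette (mM): CsF 135, NaCl 5, CsCl 10, EGTA 5, HEPES 10, pH 7.2. Bath (mM): NaCl 22, choline Cl 110, CaCl2 1.8, MgCl2 0.8, HEPES 10, glucose 5, pH 7.4. Inactivated-state protocol with pre-pulse at V1/2 (−40 mV). Mean ± SEM of two to six determinations.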

[5] = biological target: Sodium channel protein type 10 subunit alpha (Rattus norvegicus) (UniProt Q62968); assay: Blockade of Nav1.8 channel in rat dorsal root ganglion neurons assessed as inhibition of TTX-R current at 0.3 uM by whole cell patch clamp technique; type: tissue-based; method in brief: as §2
[6] = biological target: Sodium channel protein type 10 subunit alpha (Mus musculus, UniProt Q6QIY3); assay: Inhibition of mouse recombinant Nav1.8 channel expressed in HEK293 cells by isotopic efflux assay; type: cell-based
Sodium channel protein type 10 subunit alpha (Mus musculus, UniProt Q6QIY3), sequence (Q6QIY3 whole entry): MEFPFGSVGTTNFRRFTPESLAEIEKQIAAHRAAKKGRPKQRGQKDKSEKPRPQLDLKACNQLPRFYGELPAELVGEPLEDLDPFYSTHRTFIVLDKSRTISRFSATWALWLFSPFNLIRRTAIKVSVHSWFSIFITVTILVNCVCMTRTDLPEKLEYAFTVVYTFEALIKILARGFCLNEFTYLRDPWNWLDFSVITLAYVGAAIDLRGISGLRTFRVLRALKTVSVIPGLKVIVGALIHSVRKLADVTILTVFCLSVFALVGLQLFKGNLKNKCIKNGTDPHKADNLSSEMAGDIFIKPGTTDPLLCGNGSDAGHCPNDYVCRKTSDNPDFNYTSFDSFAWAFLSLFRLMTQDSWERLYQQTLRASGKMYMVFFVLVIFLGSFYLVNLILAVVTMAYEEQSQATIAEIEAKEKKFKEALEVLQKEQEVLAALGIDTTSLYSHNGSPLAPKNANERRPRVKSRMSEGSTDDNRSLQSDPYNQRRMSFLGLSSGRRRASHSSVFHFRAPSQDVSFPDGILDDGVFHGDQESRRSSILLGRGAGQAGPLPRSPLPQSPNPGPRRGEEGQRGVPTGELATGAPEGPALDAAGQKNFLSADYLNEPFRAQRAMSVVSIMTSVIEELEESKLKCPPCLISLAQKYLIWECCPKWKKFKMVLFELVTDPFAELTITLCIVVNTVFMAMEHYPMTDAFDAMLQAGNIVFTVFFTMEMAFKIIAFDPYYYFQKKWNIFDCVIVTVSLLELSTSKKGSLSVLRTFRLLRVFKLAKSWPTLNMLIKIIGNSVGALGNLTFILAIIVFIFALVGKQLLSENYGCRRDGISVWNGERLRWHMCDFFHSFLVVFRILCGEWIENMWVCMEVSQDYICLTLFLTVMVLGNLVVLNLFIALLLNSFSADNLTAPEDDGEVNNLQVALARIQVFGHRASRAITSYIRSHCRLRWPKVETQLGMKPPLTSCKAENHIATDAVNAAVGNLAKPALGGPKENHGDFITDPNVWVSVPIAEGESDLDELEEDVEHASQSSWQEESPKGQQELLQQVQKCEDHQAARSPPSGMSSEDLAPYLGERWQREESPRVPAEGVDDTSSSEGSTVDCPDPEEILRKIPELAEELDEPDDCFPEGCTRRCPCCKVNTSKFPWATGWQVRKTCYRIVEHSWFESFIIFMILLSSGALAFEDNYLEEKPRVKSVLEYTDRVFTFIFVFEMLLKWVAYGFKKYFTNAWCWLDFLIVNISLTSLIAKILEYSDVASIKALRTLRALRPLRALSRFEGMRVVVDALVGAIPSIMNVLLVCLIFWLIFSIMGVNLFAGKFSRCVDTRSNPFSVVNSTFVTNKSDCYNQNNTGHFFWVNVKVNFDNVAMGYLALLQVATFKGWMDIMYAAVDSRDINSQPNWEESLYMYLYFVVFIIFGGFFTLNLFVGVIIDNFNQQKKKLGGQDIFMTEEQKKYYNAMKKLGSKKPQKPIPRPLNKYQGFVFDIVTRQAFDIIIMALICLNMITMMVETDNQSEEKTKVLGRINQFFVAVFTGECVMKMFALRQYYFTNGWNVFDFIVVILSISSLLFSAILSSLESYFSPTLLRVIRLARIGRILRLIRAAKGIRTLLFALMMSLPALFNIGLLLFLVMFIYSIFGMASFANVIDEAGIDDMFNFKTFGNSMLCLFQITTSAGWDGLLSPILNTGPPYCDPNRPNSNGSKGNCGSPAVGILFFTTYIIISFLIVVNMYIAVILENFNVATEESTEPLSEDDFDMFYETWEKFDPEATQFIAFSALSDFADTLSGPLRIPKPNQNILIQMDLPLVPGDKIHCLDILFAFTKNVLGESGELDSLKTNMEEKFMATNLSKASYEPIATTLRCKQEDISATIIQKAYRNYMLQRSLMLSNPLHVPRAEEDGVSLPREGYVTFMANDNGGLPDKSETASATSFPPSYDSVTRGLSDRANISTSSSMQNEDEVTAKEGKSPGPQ

[7] = biological target: Sodium channel protein type 10 subunit alpha (Rattus norvegicus, UniProt Q62968); assay: Blockade of Nav1.8 channel in rat dorsal root ganglion neurons assessed as inhibition of TTX-R current by whole cell patch clamp technique; type: tissue-based; method in brief: as §2
Sodium channel protein type 10 subunit alpha (Rattus norvegicus, UniProt Q62968), sequence (Q62968 whole entry): as the sequence (Q62968 whole entry, looked up) above

[8] = tested on: Rattus norvegicus; assay: Analgesic activity in ip dosed Sprague-Dawley rat assessed as attenuation of mechanical allodynia in chung model of neuropathic pain
[9] = biological target: T1, Sodium channel protein type 10 subunit alpha; assay: Inhibition of human recombinant Nav1.8 channel expressed in HEK293 cells by whole cell voltage clamp technique; type: cell-based; method in brief: as §1
[10] = Ratio of drug level in brain to plasma in Sprague-Dawley rat; type: ADME; conditions: for Kp: Sprague-Dawley, brain and plasma
[11] = tested on: Rattus norvegicus; assay: Analgesic activity in ip dosed Sprague-Dawley rat by rotarod test
[12] = tested on: Rattus norvegicus; assay: Effect on locomotor activity in ip dosed Sprague-Dawley rat
[13] = biological target: Sodium channel protein type 2 subunit alpha (Homo sapiens, UniProt Q99250); assay: Inhibition of human recombinant Nav1.2 channel expressed in HEK293 cells by whole cell voltage clamp technique; type: cell-based
Method in brief: (§3)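 HEK293 cells stably expressing recombinant human sodium channels, grown in high-glucose DMEM, 10% FBS, 2 mM sodium pyruvate, G418. Holding pre-pulse set at midpoint of steady-state inactivation for each subtype.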

[14] = biological target: Sodium channel protein type 5 subunit alpha (Homo sapiens, UniProt Q14524); assay: Inhibition of human recombinant Nav1.5 channel expressed in HEK293 cells by whole cell voltage clamp technique; type: cell-based; method in brief: as §3
[15] = tested on: Rattus norvegicus; assay: Analgesic activity in po dosed Sprague-Dawley rat by rotarod test; type: functional
Method in brief: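 Accelerating rotorod: after 30-min acclimation, rats placed on 9-cm rod ramping 0–20 rpm over 60 s; latency to fall recorded, maximum 60 s; three training sessions per rat. Groups of at least six rats; mean ± SEM.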

[16] = tested on: Rattus norvegicus; assay: Cardiovascular effect in iv dosed Sprague-Dawley rat assessed as decrease in heart rate; type: functional; design: scale not given: the % may be the effect or the level left
Method in brief: (§4)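 Anesthetized rats: after a 30-min control period, blocker or vehicle (PEG-400) infused intravenously as five successive 30-min infusions at 1×, 3×, 10×, 30× and 100× of calculated therapeutic dose; blood sample and hematocrit taken after infusion; mean arterial pressure and heart rate monitored.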

[17] = tested on: Rattus norvegicus; assay: Cardiovascular effect in iv dosed Sprague-Dawley rat assessed as decrease in mean arterial blood pressure; type: functional, Artery; design: scale not given: the % may be the effect or the level left; method in brief: as §4
[18] = Plasma clearance in Sprague-Dawley rat at 10 mg/kg; type: ADME, organism-based; design: dose 10 mg/kg
Method in brief: (§5)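 Rat pharmacokinetics after administration at 10 mg/kg in 10% DMSO/PEG400.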

[19] = tested on: Rattus norvegicus; assay: Analgesic activity in po dosed Sprague-Dawley rat by edge test; type: functional
Method in brief: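 Balance test: rats placed on 0.5-cm-thick edges of a 40 × 40 × 36 cm plexiglass box, must pull up onto the edge and avoid falling; cut-off 2 min. Groups of at least six rats.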

[20] = tested on: Rattus norvegicus; assay: Analgesic activity in po dosed Sprague-Dawley rat assessed as attenuation of mechanical allodynia in chung model of neuropathic pain; type: functional
[21] = biological target: Sodium channel protein type 10 subunit alpha (Rattus norvegicus) (UniProt Q62968); assay: Blockade of Nav1.8 channel in rat dorsal root ganglion neurons assessed as inhibition of TTX-R current at 0.1 uM by whole cell patch clamp technique; type: tissue-based; method in brief: as §2
[22] = tested on: Rattus norvegicus; assay: Effect on locomotor activity in Sprague-Dawley rat at 230 umol/kg; type: functional
Method in brief: (§6)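 Open-field locomotor activity recorded with photobeam activity monitors during the light cycle; groups of at least six rats, mean ± SEM.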

[23] = Volume of distribution at steady state in Sprague-Dawley rat at 10 mg/kg; type: ADME, organism-based; design: dose 10 mg/kg; conditions: in vivo, read-out: Vdss; method in brief: as §5
[24] = Oral bioavailability in Sprague-Dawley rat at 10 mg/kg; type: ADME, organism-based; conditions: in vivo; method in brief: as §5
[25] = biological target: T1, Sodium channel protein type 10 subunit alpha; assay: Inhibition of human recombinant Nav1.8 channel expressed in HEK293 cells at 0.03 uM by whole cell voltage clamp technique; type: cell-based; method in brief: as §1
[26] = Cmax in Sprague-Dawley rat at 10 mg/kg, po; type: ADME, organism-based; design: dose 10 mg/kg, route oral; conditions: in vivo; method in brief: as §5
[27] = biological target: Sodium channel protein type 10 subunit alpha (Rattus norvegicus) (UniProt Q62968); assay: Blockade of Nav1.8 channel in rat dorsal root ganglion neurons assessed as inhibition of TTX-R current at 0.03 uM by whole cell patch clamp technique; type: tissue-based
Method in brief: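 Dissociated rat DRG neurons; TTx-r currents recorded by whole-cell voltage clamp. Holding pre-pulse was set at the steady-state inactivation midpoint (V1/2 = −40 mV), giving an inactivated-state protocol. Pipette solution (mM): CsF 135, NaCl 5, CsCl 10, EGTA 5, HEPES 10, pH 7.2. Bath solution (mM): NaCl 22, choline Cl 110, CaCl2 1.8, MgCl2 0.8, HEPES 10, glucose 5, pH 7.4. Percent inhibition is the mean of 2–6 determinations ± SEM.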

[28] = biological target: Sodium channel protein type 10 subunit alpha (Rattus norvegicus) (UniProt Q62968); assay: Blockade of Nav1.8 channel in rat dorsal root ganglion neurons assessed as inhibition of TTX-R current at 10 uM by whole cell patch clamp technique; type: tissue-based; method in brief: as §2
[29] = tested on: Rattus norvegicus; assay: Effect on locomotor activity in po dosed Sprague-Dawley rat; type: functional; method in brief: as §6

## O=C(c1ccc(-c2ccc(Cl)cc2Cl)o1)N1CCN(C2CCCCC2)CC1
[1]
  inhibition: 12%

## O=C(c1ccc(-c2ccc(Oc3ccccc3)cc2)o1)N1CCNCC1
[2]
  inhibition: 39%
[3]
  inhibition: 93%
[4]
  inhibition: 56%

## CN(C)c1ccc(-c2ccc(C(=O)N3CCN(C4CCCCC4)CC3)o2)cc1
[3]
  inhibition: 65%

## O=C(NCCN1CCCCC1)c1ccc(-c2ccc(Cl)cc2)o1
[2]
  inhibition: 29%
[5]
  inhibition: 59%
[6]
  IC50: 0.9 µM

## Cc1cccc(C)c1OCC(C)N (centres undefined) [MEXILETINE]
[7]
  IC50: 31 µM
[8]
  ED50: 102 µmol/kg
[9]
  IC50: 56 µM
[10]
  Kp: 1.4
[11]
  ED50: > 140 µmol/kg
[12]
  ED50: 45 µmol/kg
[13]
  IC50: 2.9 µM

## CN(C)CC(C)(C)CNC(=O)c1ccc(-c2ccc(Cl)cc2)o1
[5]
  inhibition: 65%
[6]
  IC50: 2.4 µM

## O=C(c1ccc(-c2ccc(Cl)cc2)o1)N1CCN(c2cccc(C(F)(F)F)c2)CC1
[6]
  IC50: 14 µM

## CC(C)(C)c1ccc(-c2ccc(C(=O)N3CCN(C4CCCCC4)CC3)o2)cc1
[14]
  IC50: 0.1 µM
[2]
  inhibition: 81%
[15]
  ED50: > 300 µmol/kg
[7]
  IC50: 0.09 µM
[9]
  IC50: 0.03 µM
[16]
  Activity: 27%
[17]
  Activity: 11%
[18]
  clearance: 127 mL/min/kg
[19]
  ED50: > 300 µmol/kg
[10]
  Kp: 8
[20]
  ED50: 4.7 µmol/kg
[21]
  inhibition: 58%
[22]
  Activity: 38%
[23]
  Vd: 13.4 L/kg
[24]
  bioavailability: 7%
[25]
  inhibition: 57%
[26]
  Cmax: 570 ng/mL
[27]
  inhibition: 20%

## O=C(c1ccc(-c2cccc(Cl)c2)o1)N1CCN(C2CCCCC2)CC1
[2]
  inhibition: 22%
[3]
  inhibition: 80%

## CC(C)(C)c1ccc(-c2ccc(C(=O)N3CCNCC3)o2)cc1
[2]
  inhibition: 44%
[3]
  inhibition: 85%
[28]
  inhibition: 86%

## Nc1nnc(-c2cccc(Cl)c2Cl)c(N)n1 [LAMOTRIGINE]
[14]
  IC50: 62 µM
[15]
  ED50: > 390 µmol/kg
[7]
  IC50: 25 µM
[9]
  IC50: 96 µM
[29]
  ED50: > 390 µmol/kg
[18]
  clearance: 1 mL/min/kg
[19]
  ED50: > 390 µmol/kg
[10]; brain
  Ratio: 26
[20]
  ED50: 47 µmol/kg
[23]
  Vd: 0.98 L/kg
[24]
  bioavailability: 79%
[26]
  Cmax: 3500 ng/mL
[13]
  IC50: 10 µM
